Calls of active or inactive are those of the source.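 How the source made its calls, unless noted: active means fluorescence slope after compound addition differing from the mean of all screened samples at 99.7% confidence, in either direction; inactive means the rest.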
How the values were obtained:
[1] = inhibitors of TNFa-induced NFkB p65 translocation, primary screen, imaging, HUVEC, MLSMR starter and 10KST1 sets (AID 438;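 active means inhibition above 20% together with a positive visual image hit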;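 further: compound added about 3h40 before a 20 min TNFalpha stimulation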;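 on inhibition: signal is the nuclear over cytoplasmic p65 intensity ratio per well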); conditions: HUVEC TNFa-induced p65 nuclear translocation; cell count: measured here: nuclei count (cytotoxicity indicator), at 2.08 µM; inhibition: at 2 µM, stronger effect = higher value, 0% TNFa-plus-vehicle, 100% no-TNFa wells
[2] = inhibitors of E-selectin induction by TNFa, primary screen, imaging, HUVEC, immunofluorescence, MLSMR starter and 10KST1 sets (AID 487;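 active means visually confirmed hit in the image check and inhibition above 20%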;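 on inhibition: signal is fraction of cell area covered by stained E-selectin grains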;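 on nuclei count: 100% = median nuclei count of all wells on the same plate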); conditions: HUVEC TNFalpha-induced E-selectin immunofluorescence imaging, at 2 µM; inhibition: stronger effect = higher value; nuclei count: measured here: cell number, toxicity
[3] = DUSP6 inhibitors restoring Erk phosphorylation by chemical complementation, primary imaging in DUSP6-transfected HeLa (AID 609;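 active means compounds giving at least 50% inhibition in the cell-based MKP-3 phosphatase rescue imaging test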;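 on inhibition: phospho-Erk level distribution per well compared with pooled transfected vehicle control wells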); conditions: HeLa MKP-3 transfected, phospho-Erk imaging KS statistic, at 10 µM, cells stimulated with TPA for 15 min
[4] = molecular target: Dual specificity protein phosphatase 6 (Homo sapiens) (UniProt Q16828); test: as above; conditions: HeLa MKP-3 transfected, phospho-Erk imaging KS statistic; at 10 µM; stronger effect = higher value; cells stimulated with TPA for 15 min
Chain of Dual specificity protein phosphatase 6 (Homo sapiens) (Q16828 whole entry, looked up): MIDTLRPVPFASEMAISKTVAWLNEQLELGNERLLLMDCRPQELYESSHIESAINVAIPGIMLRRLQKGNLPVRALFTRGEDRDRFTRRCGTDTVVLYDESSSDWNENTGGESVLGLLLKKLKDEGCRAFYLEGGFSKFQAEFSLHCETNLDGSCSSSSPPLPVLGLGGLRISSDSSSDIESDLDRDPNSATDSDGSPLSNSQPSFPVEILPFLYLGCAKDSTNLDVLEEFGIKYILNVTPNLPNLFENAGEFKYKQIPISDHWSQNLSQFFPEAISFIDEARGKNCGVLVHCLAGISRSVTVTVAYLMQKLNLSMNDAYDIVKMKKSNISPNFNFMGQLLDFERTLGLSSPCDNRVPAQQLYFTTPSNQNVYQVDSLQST

[5] = molecular target: Voltage-gated potassium channel subunit beta-2 (Rattus norvegicus) (UniProt P62483); test: KvBeta enzyme negative modulators, primary screen, biochemical, NADPH fluorescence (AID 622;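 active means fluorescence slope higher than the sample average by over 3 SD, cut at about -0.22 in these data, passing the limit was not always enough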;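 further: slope of raw intensity against log time taken from 70 to 1610 s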); conditions: recombinant KvBeta, 4-cyanobenzaldehyde reduction, at 10 µM, stronger effect = higher value
Chain of Voltage-gated potassium channel subunit beta-2 (Rattus norvegicus) (P62483 whole entry, looked up): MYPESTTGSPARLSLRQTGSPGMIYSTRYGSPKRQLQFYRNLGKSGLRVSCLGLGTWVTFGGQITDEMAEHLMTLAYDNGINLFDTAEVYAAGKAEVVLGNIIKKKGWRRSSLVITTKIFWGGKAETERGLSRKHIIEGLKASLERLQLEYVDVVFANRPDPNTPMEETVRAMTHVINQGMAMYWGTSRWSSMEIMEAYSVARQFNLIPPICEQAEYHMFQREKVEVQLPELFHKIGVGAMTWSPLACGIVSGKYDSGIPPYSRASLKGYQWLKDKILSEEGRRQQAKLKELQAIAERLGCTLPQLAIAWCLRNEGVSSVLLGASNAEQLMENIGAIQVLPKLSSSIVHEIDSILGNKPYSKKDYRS

[6] = molecular target: Voltage-gated potassium channel subunit beta-2 (Rattus norvegicus) (UniProt P62483); test: KvBeta positive modulators, primary screen, biochemical, NADPH fluorescence (AID 623;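 active means NADPH fluorescence slope more negative than the mean of all samples by about 3 SD, 99.7% confidence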;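 further: fluorescence intensity change per second fitted from 20 to 320 s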); conditions: Recombinant KvBeta, NADPH fluorescence decrease slope, 10 min; at 10 µM; stronger effect = lower value
[7] = molecular target: Alpha-2C adrenergic receptor (Homo sapiens) (UniProt P18825); test: modulators of alpha2C/GIRK thallium flux, primary screen, cell-based, HEK293 alpha2C/GIRK1/2 (AID 624); conditions: thallium flux BTC fluorescence, at 10 µM, actives lie on both sides;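 further: slope of fluorescence ratio to pre-addition baseline per second over 15 to 24 s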
Chain of Alpha-2C adrenergic receptor (Homo sapiens) (P18825 whole entry, looked up): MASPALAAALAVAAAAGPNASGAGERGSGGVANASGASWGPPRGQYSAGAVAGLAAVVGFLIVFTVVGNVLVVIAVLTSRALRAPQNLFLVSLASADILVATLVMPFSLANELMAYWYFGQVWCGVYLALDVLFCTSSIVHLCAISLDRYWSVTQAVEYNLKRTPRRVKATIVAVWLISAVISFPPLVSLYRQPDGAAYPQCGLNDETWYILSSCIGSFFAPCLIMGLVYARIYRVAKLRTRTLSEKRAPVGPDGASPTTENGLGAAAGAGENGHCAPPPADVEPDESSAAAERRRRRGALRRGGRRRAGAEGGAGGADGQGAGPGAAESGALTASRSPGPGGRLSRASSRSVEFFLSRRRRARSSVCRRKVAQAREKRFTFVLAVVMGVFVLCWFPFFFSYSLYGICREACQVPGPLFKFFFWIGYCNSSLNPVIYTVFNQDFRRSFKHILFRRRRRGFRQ

[8] = inhibitors of larval lipid processing in zebrafish, primary screen, whole organism, PED6 fluorescence, gall bladder and intestine (AID 686;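 active means a full or partial loss of lipid-probe fluorescence in the fish gall bladder, intestine or both, judged by eye; inactive means no fluorescence loss, or compound toxic to the fish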;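 further: larvae 5 to 7 days old with five fish per well; signal comes from phospholipase A2 cleavage of quenched PED6 carried via bile; overnight exposure to compound and PED6 before scoring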); conditions: Zebrafish larvae PED6 lipid processing, fluorescence scoring; screened at 20 µM (by protocol)
Outline: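 Test system – live zebrafish larvae aged 5-7 days, whole organism · Buffer or medium – E3 fish medium · Reagent – quenched phospholipase substrate PED6, 100 nM final, ingested by larvae · Doses – 20 µM single dose · Incubation – overnight compound and PED6 incubation · Technique – visual fluorescence microscopy scoring of gall bladder, gut · Read-out basis – visual per-well fluorescence inhibition score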

[9] = inhibitors of Chlamydomonas gravitaxis, primary screen, whole organism, Chlamydomonas reinhardtii, WT vs cilia-less mutant, absorbance, 96-well (AID 463189;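 active means inhibition at or above 50% relative to wild type and mutant plate controls; inactive means inhibition below 50%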;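 further: 0% = wild type cc124 cells in DMSO and 100% = ciliumless bld1 mutant cells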); conditions: OD600 absorbance, 2 days, at 10 µM, stronger effect = higher value
[10] = measured here: cell density z-score
[11] = measured here: nuclear c-Myc green intensity z-score
[12] = measured here: nuclear pErk red intensity z-score, stronger effect = higher value

Row | Compound | cell count [1] | inhibition [1] | inhibition [2] | nuclei count [2] | z-score [3, 10] | z-score [3, 11] | z-score [3, 12] | inhibition [4] | fluorescence slope [5] | NADPH fluorescence slope [6] | slope [7] | outcome [8] | inhibition [9]
1 | CN1C(=O)N(c2ccccc2)C(Nc2nncs2)C1(C)C (centres undefined) | 438 | 3.5% (inactive) | -58.9% (inactive) | 167% | -0.342 | 0.524 | 0.181 | -2.29% (inactive) | -0.341 (inactive) | -2.5e-05 (inactive) | 0.00481 (inactive) | inactive | 1.2% (inactive)
2 | COc1ccc(NC(=O)Nc2cccc(C(=O)N3CCOCC3)c2)cc1OC | 543 | 0% (inactive) | -176% (inactive) | 131% | 0.702 | -0.546 | -0.00586 | 12.3% (inactive) | -0.527 (inactive) | -7.4e-05 (inactive) | 0.00529 (inactive) | inactive | 12.3% (inactive)
3 | Cc1ccc(SCc2nnc(N)s2)cc1 | 580 | -16.4% (inactive) | 29.9% (inactive) | 161% | -0.876 | -0.003 | 0.564 | -15% (inactive) | -0.396 (inactive) | -5.4e-05 (inactive) | 0.00821 (inactive) | inactive | 7.17% (inactive)
4 | O=C(O)C1CSCN1S(=O)(=O)c1cccc2nsnc12 (centres undefined) | 539 | -8.4% (inactive) | -34% (inactive) | 120% | -0.369 | 1.2 | -0.893 | -11.5% (inactive) | -0.496 (inactive) | -5.5e-05 (inactive) | 0.00516 (inactive) | inactive | -1.08% (inactive)
5 | CCOC(=O)C1=C(CSc2nc3c(cc2C#N)CN(C)CC3)OC(N)=C(C#N)C1c1ccccc1 (centres undefined) | 616 | -8.1% (inactive) | 28.8% (inactive) | 169% | 1.95 | -0.602 | 0.371 | -5.62% (inactive) | -0.384 (inactive) | -4.7e-05 (inactive) | 0.00325 (inactive) | inactive | -1.09% (inactive)
6 | CC(Sc1nc(N2CCCCC2)c2c(c1C#N)CCCC2)C(=O)O (centres undefined) | 624 | 4.5% (inactive) | -96.1% (inactive) | 161% | -0.692 | 0.635 | -1.09 | 9.82% (inactive) | -0.301 (inactive) | 1.2e-06 (inactive) | 0.00467 (inactive) | inactive | -8.39% (inactive)
7 | CCOC(=O)COc1nc(N(C)C)nc(N(C)C)n1 | 634 | -15% (inactive) | -349% (inactive) | 183% | 0.237 | 0.0213 | 0.713 | 7.48% (inactive) | -0.492 (inactive) | -0.000101 (inactive) | 0.00583 (inactive) | inactive | -0.47% (inactive)
8 | CCCCOc1ccc(C(=O)OC2CC(C)N(C)CC2C)cc1 (centres undefined) | 358 | -21.6% (inactive) | -186% (inactive) | 155% | -0.354 | -1.1 | -0.696 | -14% (inactive) | -0.46 (inactive) | -0.000115 (inactive) | 0.00554 (inactive) | inactive | 144% (active)
9 | COc1cc(OC)cc(C(=O)N2CCC(N3CCN(c4ccccc4)CC3)CC2)c1 | 382 | -13.9% (inactive) | -114% (inactive) | 122% | 1.61 | -0.715 | -0.404 | 12.7% (inactive) | -0.342 (inactive) | 5.8e-05 (inactive) | 0.00556 (inactive) | inactive | -4.18% (inactive)
10 | CCCOc1ccc(CSC(CC(=O)O)C(=O)O)cc1 (centres undefined) | 542 | 1.4% (inactive) | -21% (inactive) | 124% | 1.34 | -1.26 | -1.51 | -3.5% (inactive) | -0.332 (inactive) | 1.3e-05 (inactive) | 0.00503 (inactive) | inactive | 15.7% (inactive)
11 | Cn1c(N2CCOCC2)nc2c1c(=O)n(Cc1ccc(Cl)c(Cl)c1)c(=O)n2C | 616 | -1.9% (inactive) | -39.8% (inactive) | 146% | -0.645 | 0.0379 | -0.103 | 2.46% (inactive) | -0.474 (inactive) | -0.000203 (inactive) | 0.00465 (inactive) | inactive | 24.4% (inactive)
12 | CCOC(=O)CCc1c(C)c(C#N)c2[nH]c3ccccc3n2c1=O | 536 | -1.4% (inactive) | -8.6% (inactive) | 82.5% | -0.186 | -0.0675 | -0.0374 | 15.9% (inactive) | -0.617 (inactive) | -3.7e-05 (inactive) | 0.00416 (inactive) | active; weak signal in gallbladder and intestine | 18.4% (inactive)
13 | Cn1c2ccccc2c2nn(-c3ccccc3)c(=O)cc21 | 304 | -5% (inactive) | -28.5% (inactive) | 94.5% | -1.04 | 0.853 | -0.375 | -8.59% (inactive) | -0.441 (inactive) | -0.000115 (inactive) | 0.00467 (inactive) | inactive | -13.4% (inactive)
